The source of these data is ChEMBL document CHEMBL2203147 (ACS Med Chem Lett, 2011).

By Ki is commonly meant a dissociation constant, usually derived from enzyme kinetics or from competition with a known ligand. A lower Ki goes with higher affinity. For orientation: solubility means the dissolved amount per volume that the medium holds. A higher solubility goes with much dissolved substance. The term Emax denotes the size of the effect at its maximum, as opposed to the concentration needed.

The nature of data set [1]: Displacement of [3H]SCH 23390 from Sprague-Dawley rat dopamine D1-like receptor after 90 mins.
The target of the next data set is D(3) dopamine receptor (Rattus norvegicus, UniProt P19020). Briefly: Displacement of [3H]R(+)-7-OH-DPAT from Sprague-Dawley rat dopamine D3 receptor after 90 mins.
Data set [2] has as its system Rattus norvegicus. Kind of data set: Induction of yawning in sc dosed Sprague-Dawley rat after 60 mins. Format: functional, organism-based.
Data set [3] is filed under the species Rattus norvegicus. Conditions: Sprague-Dawley, 0.32 mg/kg.
Data set [4] is filed under the species Rattus norvegicus. The conditions noted are these: Sprague-Dawley, 10 mg/kg.
Data set [5] deals with Rattus norvegicus. Briefly: Induction of hypothermia in Sprague-Dawley rat at 10 mg/kg, sc after 60 mins. The data set is classed as functional, organism-based. Also on record: dose 10 mg/kg. Put shortly: (§1)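 Readout is the change in core body temperature in rats after subcutaneous agonist dosing. Statistical significance was assessed at P < 0.05, 0.005 and 0.001.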
Data set [6] has as its system Rattus norvegicus. Briefly: Induction of yawning in Sprague-Dawley rat at 1 mg/kg, sc pre-treated with 32 mg/kg D3 receptor antagonist SB-277011A measured 30 mins post dose. The data set is classed as functional, organism-based. Put shortly:
(§2)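 The selective antagonist (D3: SB-277011A; D2: L-741,626) was given before the subcutaneous agonist dose. Yawning was then scored in rats.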

For data set [7], the species on record is Rattus norvegicus. The conditions noted are these: Sprague-Dawley, 10 mg/kg. The source holds these as a separate data set.
A short description of data set [8]: Aqueous solubility of the compound. Format: physicochemical.
The subject of data set [9] is Rattus norvegicus. Briefly: Induction of yawning in Sprague-Dawley rat at 1 mg/kg, sc pre-treated with 1 mg/kg D2 receptor antagonist L-741,626 measured 30 mins post dose. The data set is classed as functional, organism-based. Put shortly: as §2
Data set [10] deals with Rattus norvegicus. Kind of data set: Induction of yawning in Sprague-Dawley rat at 10 mg/kg, sc pre-treated with 1 mg/kg D2 receptor antagonist L-741,626 measured 30 mins post dose. The data set is classed as functional, organism-based. Put shortly: as §2
Data set [11] has as its system Rattus norvegicus. Briefly: Induction of yawning in Sprague-Dawley rat at 10 mg/kg, sc pre-treated with 32 mg/kg D3 receptor antagonist SB-277011A measured 30 mins post dose. Format: functional, organism-based. Put shortly: as §2
Data set [12] concerns Rattus norvegicus. Briefly: Induction of hypothermia in Sprague-Dawley rat at 3.2 mg/kg, sc after 60 mins. Format: functional, organism-based. Also on record: dose 3.2 mg/kg. Put shortly: as §1
Data set [13] concerns the target D(1A) dopamine receptor (Homo sapiens) (UniProt P21728). Kind of data set: Displacement of [3H]SCH-23390 from human cloned dopamine D1 receptor expressed in LhD1 cells at 10000 nM after 60 mins by scintillation counter. The data set is classed as cell-based. On the technique in general: In a radioligand displacement assay an active substance lowers the binding of a labelled ligand.

Data set [14] relates to Rattus norvegicus. Kind of data set: Induction of yawning in Sprague-Dawley rat at 1 mg/kg, sc after 60 mins. The data set is classed as functional, organism-based. Also on record: dose 1 mg/kg.
Data set [15] deals with Rattus norvegicus. Briefly: Induction of yawning in Sprague-Dawley rat at 0.01 mg/kg, sc after 60 mins. Also on record: dose 0.01 mg/kg. Format: functional, organism-based.
In data set [16] the test system is Rattus norvegicus. Briefly: Induction of yawning in Sprague-Dawley rat at 0.01 to 10 mg/kg, sc after 60 mins. Format: functional, organism-based.
Data set [17] has as its system Rattus norvegicus. Kind of data set: Induction of hypothermia in Sprague-Dawley rat at 10 mg/kg, sc pre-treated with 1 mg/kg D2 receptor antagonist L-741,626 measured 30 mins post dose.
Data set [18] has as its target D(3) dopamine receptor (Homo sapiens) (UniProt P35462). Kind of data set: Agonist activity at human dopamine D3 receptor expressed in CHOp cells assessed as […] quinpirole-induced mitogenesis after 24 hrs relative to quinpirole. Format: functional, cell-based. Put shortly:
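Mitogenesis functional assay on cloned human D3 receptor expressed in CHO cells. Quinpirole serves as the standard D3 agonist control. Readouts are EC50 and maximal stimulation, expressed as a percentage of the quinpirole maximum.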

The species named for data set [19] is Rattus norvegicus. Briefly: Selectivity ratio of Ki for Sprague-Dawley rat dopamine D1-like receptor to Ki for Sprague-Dawley rat dopamine D3 receptor.
The species named for data set [20] is Rattus norvegicus. Kind of data set: Selectivity ratio of Ki for Sprague-Dawley rat dopamine D2-like receptor to Ki for Sprague-Dawley rat dopamine D3 receptor.
For the next data set, the target named is D(2) dopamine receptor (Rattus norvegicus, UniProt P61169). Kind of data set: Displacement of [3H]Spiperone from Sprague-Dawley rat dopamine D2-like receptor after 90 mins.
Data set [21] deals with Rattus norvegicus. Briefly: Induction of yawning in Sprague-Dawley rat at 0.1 to 10 mg/kg, sc after 60 mins. The data set is classed as functional, organism-based.

The source made the active and inactive calls. No cut-off for these calls is given here.

Chain of D(3) dopamine receptor (P19020 whole entry): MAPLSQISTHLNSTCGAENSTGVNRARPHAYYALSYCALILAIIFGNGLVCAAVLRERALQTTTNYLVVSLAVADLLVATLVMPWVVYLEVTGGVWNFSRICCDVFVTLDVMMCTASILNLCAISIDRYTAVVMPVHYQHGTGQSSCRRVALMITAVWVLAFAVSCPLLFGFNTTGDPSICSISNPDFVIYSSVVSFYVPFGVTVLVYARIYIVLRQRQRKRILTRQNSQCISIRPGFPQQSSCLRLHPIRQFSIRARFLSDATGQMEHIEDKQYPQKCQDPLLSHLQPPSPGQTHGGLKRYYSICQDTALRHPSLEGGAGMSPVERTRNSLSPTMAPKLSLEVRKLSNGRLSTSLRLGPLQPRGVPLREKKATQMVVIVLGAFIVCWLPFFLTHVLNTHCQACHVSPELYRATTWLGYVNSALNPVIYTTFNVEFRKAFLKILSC
Chain of D(2) dopamine receptor (P61169 whole entry): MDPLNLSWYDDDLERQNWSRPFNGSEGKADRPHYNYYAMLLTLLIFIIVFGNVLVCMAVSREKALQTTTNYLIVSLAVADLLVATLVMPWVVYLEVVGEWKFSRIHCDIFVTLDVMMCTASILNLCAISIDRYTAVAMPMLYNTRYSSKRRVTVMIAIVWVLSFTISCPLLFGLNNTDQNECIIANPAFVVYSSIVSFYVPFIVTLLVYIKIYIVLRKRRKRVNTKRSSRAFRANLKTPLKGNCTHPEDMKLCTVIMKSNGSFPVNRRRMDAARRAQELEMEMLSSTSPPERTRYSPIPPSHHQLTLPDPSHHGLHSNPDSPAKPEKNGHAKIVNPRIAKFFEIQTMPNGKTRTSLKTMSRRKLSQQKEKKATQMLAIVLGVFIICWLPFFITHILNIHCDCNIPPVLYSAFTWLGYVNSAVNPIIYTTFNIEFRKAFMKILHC
Chain of D(3) dopamine receptor (Homo sapiens) (P35462 whole entry): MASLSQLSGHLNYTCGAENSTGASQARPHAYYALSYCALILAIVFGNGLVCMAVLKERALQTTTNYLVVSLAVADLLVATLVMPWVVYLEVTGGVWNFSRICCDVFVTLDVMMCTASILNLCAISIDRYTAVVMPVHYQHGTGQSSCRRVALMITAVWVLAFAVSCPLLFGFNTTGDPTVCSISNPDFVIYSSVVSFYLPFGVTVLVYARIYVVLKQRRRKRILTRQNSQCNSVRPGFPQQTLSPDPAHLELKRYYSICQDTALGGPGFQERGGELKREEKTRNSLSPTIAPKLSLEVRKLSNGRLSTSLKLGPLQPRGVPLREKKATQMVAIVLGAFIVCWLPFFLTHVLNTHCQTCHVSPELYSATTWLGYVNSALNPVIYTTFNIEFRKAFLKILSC
Chain of D(1A) dopamine receptor (Homo sapiens) (P21728 whole entry): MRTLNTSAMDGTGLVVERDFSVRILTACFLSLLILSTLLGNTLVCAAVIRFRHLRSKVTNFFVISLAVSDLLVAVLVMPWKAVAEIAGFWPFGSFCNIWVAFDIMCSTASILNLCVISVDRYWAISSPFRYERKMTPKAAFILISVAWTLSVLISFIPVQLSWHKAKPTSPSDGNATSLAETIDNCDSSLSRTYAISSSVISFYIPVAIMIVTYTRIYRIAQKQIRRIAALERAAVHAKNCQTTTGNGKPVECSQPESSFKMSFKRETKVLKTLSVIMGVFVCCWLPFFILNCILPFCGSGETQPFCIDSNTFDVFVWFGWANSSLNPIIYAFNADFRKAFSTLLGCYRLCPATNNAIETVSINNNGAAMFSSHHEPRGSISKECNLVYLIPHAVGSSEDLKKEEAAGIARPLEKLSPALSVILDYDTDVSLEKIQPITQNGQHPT

With `CCCN[C@H]1CCc2nc(N)sc2C1` [PRAMIPEXOLE], the Ki is above 10 µM in [1] and 0.00045 µM at D(3) dopamine receptor. Also, in the data set with Rattus norvegicus [2], the Activity result is “Dose-dependent effect”. The same molecule returned a deltaT in the data set filed under Rattus norvegicus [3] of 0.75 °C. Also, the inhibition result in the data set filed under Rattus norvegicus [4] is “Active”. In addition, the result with Rattus norvegicus [5] was Active.
Consider `CCCN(CC[C@]1(O)C[C@H](NC(=O)c2ccc3ccccc3c2)C1)[C@H]1CCc2nc(N)sc2C1.Cl`, for which the result (with Rattus norvegicus [6]; in the data set on Rattus norvegicus [11]; with Rattus norvegicus [12]; in [13]) was inactive. Also, the deltaT in the data set listed under Rattus norvegicus [7] is 0.75 °C. In [8], this molecule yielded a solubility above 100 mg/mL. The result with Rattus norvegicus [9], in the data set on Rattus norvegicus [10], in the data set with Rattus norvegicus [14], in the data set on Rattus norvegicus [15], in the data set on Rattus norvegicus [16] and with Rattus norvegicus [17] was Active. Further, in the data set on Rattus norvegicus [5], the result was Active. Also, the Activity entry in the data set with Rattus norvegicus [2] is “Dose-dependent effect”. Moreover, in [18], the Emax was 103%.
For `CCCN(CC[C@H]1C[C@@H](NC(=O)c2ccc3ccccc3c2)C1)[C@H]1CCc2nc(N)sc2C1`, the results for the Ratio Ki in the data set listed under Rattus norvegicus [19] and in the data set filed under Rattus norvegicus [20] were 8820 and 1630, respectively. Further, the inhibitory constant (Ki) in data set [1] amounted to 3.06 µM; on D(3) dopamine receptor, 0.00035 µM; on D(2) dopamine receptor, 0.564 µM.
With `CCCN(CC[C@]1(O)CC[C@H](NC(=O)c2ccc3ccccc3c2)CC1)[C@H]1CCc2nc(N)sc2C1`, the figures for the Ratio Ki in the data set listed under Rattus norvegicus [19] and in the data set listed under Rattus norvegicus [20] were 15100 and 3820, respectively. The inhibition constant Ki in data set [1] was 14.1 µM; on D(3) dopamine receptor it was 0.00093 µM; at D(2) dopamine receptor, 3.55 µM.
In the case of `CCCN(CC[C@]1(O)C[C@@H](NC(=O)c2ccc3ccccc3c2)C1)[C@H]1CCc2nc(N)sc2C1.Cl`, in [8], the solubility was above 100 mg/mL. Moreover, the outcome in the data set with Rattus norvegicus [14] and with Rattus norvegicus [21] was Active. Besides, the Activity result with Rattus norvegicus [2] is “Dose-dependent effect”.
Consider `CCCN(CC[C@H]1C[C@H](NC(=O)c2ccc3ccccc3c2)C1)[C@H]1CCc2nc(N)sc2C1`, for which the Ratio Ki in the data set filed under Rattus norvegicus [19] is 14800; in the data set filed under Rattus norvegicus [20] it was 1420. The inhibition constant Ki in data set [1] worked out at 6.12 µM; at D(3) dopamine receptor it was 0.00041 µM; at D(2) dopamine receptor, 0.584 µM.
In data set [8], `CCCN(CC[C@H]1CC[C@H](NC(=O)/C=C/c2ccccc2)CC1)[C@H]1CCc2nc(N)sc2C1` returned a solubility above 50 mg/mL.
For the molecule `CCCN(CC[C@]1(O)CC[C@@H](NC(=O)c2ccc3ccccc3c2)CC1)[C@H]1CCc2nc(N)sc2C1`, the Ratio Ki is 7370 in the data set listed under Rattus norvegicus [19] and 1040 in the data set filed under Rattus norvegicus [20]. The results for the Ki (in data set [1]; on D(3) dopamine receptor; at D(2) dopamine receptor) were 11.6 µM, 0.0016 µM and 1.63 µM, respectively.
Turning to `CCCN(CC[C@H]1CC[C@H](NC(=O)c2ccc3ccccc3c2)CC1)[C@H]1CCc2nc(N)sc2C1`, the solubility in [8] is above 50 mg/mL. The Ki in data set [1] was above 5 µM.
